The text below walks through data of the RNAGym collection of RNA variant scans (doi:10.1126/science.aae0568).

Fewer inactive variants are shown than the library holds.

B1: tRNA (parent)
chain: GUUCCGUUGGCGUAAUGGUAACGCGUCUCCCUCCUAAGGAGAAGACUGCGGGUUCGAGUCCCGUACGGAACG

In the data set the parent is B1. The data set can be described thus: yeast fitness relative to wild type (ratio to wild type); higher = fitter; tRNA-Arg(CCU), competitive growth, 37 C, YPD. The gist of the method: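 Variants of the tRNA-Arg(CCU) gene were chemically synthesised with a 3% per-site mutation rate across 69 sites and placed at the native genomic locus in Saccharomyces cerevisiae. Six parallel replicates of the pooled strains were competed in YPD at 37°C for 24 hours, and gene amplicons from the start and end populations were read by 100-nucleotide paired-end sequencing. Darwinian fitness relative to wild type was derived from changes in genotype frequencies. Genotypes required ≥ 100 starting reads, and estimates < 0.5 were set to 0.5.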
Turning to GUUCCGUAGGCGUAAUGGUAACGCGGCUCCCUCCUAAGGAGAAGACUGCGGGUUCGAGUCCCGUACGGAACG [U8A U26G], the yeast fitness was 0.666.
The result for GUUCCGUAGGCGUAAUGGUAACGCGCCUCCCUCCUAAGGAGAAGACUGCGGGUUCGAGUCCCGUACGGAACG [U8A U26C] reads 0.646; that for GUUCCGUAGGCGUAAUGGUAACGCGACUCCCUCCUAAGGAGAAGACUGCGGGUUCGAGUCCCGUACGGAACG [U8A U26A], 0.733.
Turning to GUUCCGUAGGCGCAAUGGUAACGCGUCUCCCUCCUAAGGAGAAGACUGCGGGUUCGAGUCCCGUAUGGAACG [U8A U13C C66U], the yeast fitness was found to be 0.607.
The result for GUUCCGUAGGCGUAAUGGUAACGCCUCUCCCUCCUACGGAGAAGACUGCGGGUUCGAGUCCCGUACGGAACG [U8A G25C A37C] reads not above 0.5; that for GUUCCGUAGGCGUAAUGGUAACGCCUCUCCCUCCUACGGAGAAGACUGCGGGUUCGAGUCCCGUCCGGAACG [U8A G25C A37C A65C], not above 0.5.
The result for GUUCCGUAGGCGUAAUGGUAACGCGUCUCCCUCCUAAGGAGAAGACUACGGGUUCGAGUCCCGUACGGAACG [U8A G48A] reads 0.666; that for GUUCCGUAGGCGUAAUGGUAACGCGCCUCCCUCCUAAGGAGAUGACUGCGGGUUUGAGUCCCGUACGGAACG [U8A U26C A43U C55U], not above 0.5.
The result for GUUCCGUAGGCGUAAUGGUAACGCCUCUCCCUCCAAAGGAGAAGACUGCGGGUUCGAGUCCCGUACGGAACG [U8A G25C U35A] reads not above 0.5.
As to GUUCCGUAGGCGUAAUGGUAACGCGUCUCCCUCCUAAGGAGAAGACUGCGGCUUCGAGUCCCGUACGGAACG [U8A G52C], the yeast fitness was not above 0.5.
Consider GUUCCGUAGGCGUAAUGGGAAUGCGUCUCCCUCCUAAGGAGAAGACUGCGGGUUCGAAUCCCGUACGGAACG [U8A U19G C22U G58A], for which the yeast fitness was found to be 0.568.
As for GUUCCGUAGGCGUAAUGGUAACGCGACUACCUCCUAAGGAGAAGACUGCGGGUUCGAGUCCCGUCCGGACCG [U8A U26A C29A A65C A70C], the yeast fitness is not above 0.5.
In the case of GUUCCGUAGGCGUAAUGGUAACGCGUCUCCCUCCUAAGGAGAAGACUGCGGGUUCGAGUCCCGUACAGAACG [U8A G67A] it was 0.586; in that of GUUCCGUAGGCGUAAUGGCACCGCGUCUCCCUCCUAAGGAGAAGACUGCGGGUUCGAGUCCCGUAUGGAACG [U8A U19C A21C C66U], not above 0.5.
In the case of GUUCCGUAGGCGUAAUGGUAACGCGACUCCCUCCUAAGGAGAAGACUGCGGGUUGGAGUCCCGUACGGAACG [U8A U26A C55G] it was not above 0.5; in that of GUUCCGUAGGCGUAAUGGUAACGCGUCACCGUCCUAAGGAGAAGACUGCGGGUUCGAGUACCGUACGGAACG [U8A U28A C31G C60A], not above 0.5; in that of GUUCCGUAGGCGACAAGGUAACGCGUCUCCCUCCUAAGGAGAAGACUGCGGGUUCGAGUCCCGUACAGAACG [U8A U13A A14C U16A G67A], 0.584.
Take GUUCCGUAGGCGUAAUGGUAACGCCUCUCCCUCCUACGGAGAAGACUGCGGGUUCGAGUCCCGUAUGGAACG [U8A G25C A37C C66U]: the yeast fitness is not above 0.5.
On to GUUCCGUAGGCGAAAUGCUAACGGGUCUCCCGCCUAAGGAGAAGACUGCGGGUUCGAUUCCCGUACGGAACG [U8A U13A G18C C24G U32G G58U], for which the yeast fitness was not above 0.5.
The result for GUUCCGUAGGCGUAAUGGUAACGCGUCUCCCUCCUAAGGAGAAAACUGCGGGUUCGAGUCCCGCAAGGAACG [U8A G44A U64C C66A] reads not above 0.5.
As for GUUCCGUAGGCGUAAUGGUAACGCAUCUGCCUCCUACGGAGAAGACUGCGGGUUCGAGUCCCGUUCGGAACG [U8A G25A C29G A37C A65U], the yeast fitness was not above 0.5.
In the case of GUUCCGUAGGCGUAAUGGUAACGCGUCUCCCUCCUAAGGAGAAGACUGCCGGUUCAAGUCCCGUACGGAACG [U8A G50C G56A] it was not above 0.5; in that of GUUCCGUAGGCGUAAUGGUAACGCGUCACCCUCCUAAGGAGAAGACUGCGGGUUCGAGUCCCGUAUGGAACG [U8A U28A C66U], not above 0.5; in that of GUUCCGUAGGCGACACGGUAACGCGUCUCCCUCCUAAGGAGAAGACUGCGGGUUCGAGUCCCGUACGGAACG [U8A U13A A14C U16C], not above 0.5.
In the case of GUUCCGUAGGCGUAAUGGUAACGCGUCUCCCUCCUAAGGAGAAGACUGCGAGUUCGAGUCCCGUACGGAACG [U8A G51A] it was 0.63; in that of GUUCCGUAGGCGUAAUGGUAACGCGUCCCCCUCCUAAGGAGAAGACUGCGGGUUCGAGUCCCGUACGGAACG [U8A U28C], 0.738.
In the case of GUUCCGUAGGCGUAAUGGUAACGCGUCUCCCGCCUCAGGAGAAGACGGCGGGUUCGAGUCCCGUACGGAACG [U8A U32G A36C U47G] it was not above 0.5; in that of GUUCCGUAGGCGUAAUGGUAACGCGUCUCCCUCCUAAGCAGAAGACUGCGGGUUCGAGUCCCGUACGGACCG [U8A G39C A70C], 0.751.
Regarding GUUCCGUAGGCGUAAUGGUAACGCGUCUCCCUCCUAAGGAAAAGACUGCGGGUUCGAGUCCCGUACGGUACG [U8A G41A A69U], the yeast fitness was not above 0.5.
As to GUUCCGUAGGCGUAAUGGUAACGCAACUCCCUCCUAAGGAGCAGACUGCGGGUUCGAGUCCCGUACGGAACG [U8A G25A U26A A42C], the yeast fitness is not above 0.5.
Regarding GUUCCGUAGGCGUAAUGGUAACGCGUCUCCCUCCUAAGGAGAACACUGCGGGUUCGUGUCCCGUACGGAACG [U8A G44C A57U], the yeast fitness is not above 0.5.
GUUCCGUAGGCGUAAUGGUAACGCGUCUCCCUCCUAAAGAGAAGACUGCGGGUUCGAGUCCCGUACGGAACG [U8A G38A]: the yeast fitness turned out to be 0.652.
Take GUUCCGUAGGCGACAUGGUAACGCGUCUCCCUCCUAAGGAGAAGACUGCGGGUUCCAGUCCCGUACGGAACG [U8A U13A A14C G56C]: the yeast fitness was not above 0.5.
In the case of GUUCCGUAGGCGUAAUGGUAACGCGUCUCCCUCCUAAGGAGAAGACUGCGGAUUCCAGUCCCGUACGGAACG [U8A G52A G56C] it was 0.841.
GUUCCGUAGGCGACAAGGUAACGCGUCUCCCUCCUAAGGAGAAGACUGCGGGUUCGAGUCCCAUACAGAACG [U8A U13A A14C U16A G63A G67A]: the yeast fitness is not above 0.5.
Regarding GUUCCGUAGGCGUAAUGGUAACGCGUCUCCCUCCUAAGGAGAAGACUGCGGGUUCGAAUCCCGUACGGAACG [U8A G58A], the yeast fitness was determined as 0.771.
With GUUCCGUAGGCGUAAUGGCAACGCGUCUCCCUCCUUAGGAGAAGACUGCGGGUUCGAGUCCCGUACGGAACG [U8A U19C A36U], the yeast fitness was not above 0.5.
As to GUUCCGUAGGCGUAAUGGUAACGCGUCUCCCUCCUAAAGCGAAGACUGUGGGUCCGAGUGCCGUACGGAACG [U8A G38A A40C C49U U54C C60G], the yeast fitness was not above 0.5.
